The source of these data is publication PMC4586255 (DNA repair, 2010).

For assay [1], the system named is PCNA replication foci in NIH3T3 cells. Format: cell-based, murine. To be noted: for Small foci (CFP-PCNA) / Large foci (CFP-PCNA) / Mid Foci (CFP-PCNA): CFP channel (CFP-PCNA) in cells co-expressing the hEXO1 protein, 50 co-transfected cells; for Small foci (CFP-PCNA): early S-phase foci; for Large foci (CFP-PCNA): late S-phase foci; for Mid Foci (CFP-PCNA): mid S-phase foci; for foci formation and co-localization with PCNA during S-phase: NIH3T3 cells co-transfected with CFP-PCNA, 24–48 h; for sub-cellular localization: NIH3T3 cells, confocal imaging. The method in brief:
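Murine NIH3T3 cells were kept in DMEM with 10% FBS and penicillin/streptomycin at 37 °C, 10% CO₂. Cells (2*10⁵ per glass-bottom dish) were seeded 24 h before ExGen500 co-transfection with 3 μg total plasmid (CFP-PCNA plus YFP fusion). Confocal imaging at 24–48 h. Co-transfected cells were counted and binned by pattern, e.g. "no foci" (diffuse CFP-PCNA, diffuse nuclear YFP).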

The subject of assay [2] is hMLH1. Description: Interaction of hEXO1 variants with hMLH1. In kind it is binding, human. As to conditions: GST-hMLH1 pull-down, 35S-labeled IVTT protein; Fig. S1.
The test system of assay [3] is hMLH1. As to conditions: MIP-box mutant; ref [52]; cited from earlier work.
Assay [4] relates to laser induced DNA double strand breaks in HeLa cells. To be noted: NLS mutant, ref [43]; cited from earlier work.
For assay [5] the test system is unchanged. In kind it is cell-based. To be noted: laser irradiation.

B1: YFP-hEXO1-S702X: COOH-terminally truncated version of YFP-hEXO1, truncated from amino acid 702 (protein, UniProt Q9UQ84 1-701, looked up, fragment)
chain: MGIQGLLQFIKEASEPIHVRKYKGQVVAVDTYCWLHKGAIACAEKLAKGEPTDRYVGFCMKFVNMLLSHGIKPILVFDGCTLPSKKEVERSRRERRQANLLKGKQLLREGKVSEARECFTRSINITHAMAHKVIKAARSQGVDCLVAPYEADAQLAYLNKAGIVQAIITEDSDLLAFGCKKVILKMDQFGNGLEIDQARLGMCRQLGDVFTEEKFRYMCILSGCDYLSSLRGIGLAKACKVLRLANNPDIVKVIKKIGHYLKMNITVPEDYINGFIRANNTFLYQLVFDPIKRKLIPLNAYEDDVDPETLSYAGQYVDDSIALQIALGNKDINTFEQIDDYNPDTAMPAHSRSHSWDDKTCQKSANVSSIWHRNYSPRPESGTVSDAPQLKENPSTVGVERVISTKGLNLPRKSSIVKRPRSAELSEDDLLSQYSLSFTKKTKKNSSEGNKSLSFSEVFVPDLVNGPTNKKSVSTPPRTRNKFATFLQRKNEESGAVVVPGTRSRFFCSSDSTDCVSNKVSIQPLDETAVTDKENNLHESEYGDQEGKRLVDTDVARNSSDDIPNNHIPGDHIPDKATVFTDEESYSFESSKFTRTISPPTLGTLRSCFSWSGGLGDFSRTPSPSPSTALQQFRRKSDSPTSLPENNMSDVSQLKSEESSDDESHPLREEACSSQSQESGEFSLQSSNASKLSQCSSKDSD
modifications: N-terminal YFP tag
Regarding B1, in assay [1], the “Small foci (CFP-PCNA)” value amounted to 18%; the “Large foci (CFP-PCNA)” value came to 8%; the “Mid Foci (CFP-PCNA)” value came out at 20%; the “foci formation and co-localization with PCNA during S-phase” value was “none of the variant proteins were able to form foci or co-localize with PCNA during S-phase”. For the same molecule, the sub-cellular localization entry in assay [1] was “strictly nuclear”. Also, the hMLH1 interaction entry in assay [2] is reported as “sustain partial hMLH1 interaction”.

B2: YFP-hEXO1-F506A;F507A: MIP-box (putative PIP-box) substitution variant of YFP-hEXO1 (protein, UniProt Q9UQ84 1-846, looked up, variant F506A F507A)
Exonuclease 1: MGIQGLLQFIKEASEPIHVRKYKGQVVAVDTYCWLHKGAIACAEKLAKGEPTDRYVGFCMKFVNMLLSHGIKPILVFDGCTLPSKKEVERSRRERRQANLLKGKQLLREGKVSEARECFTRSINITHAMAHKVIKAARSQGVDCLVAPYEADAQLAYLNKAGIVQAIITEDSDLLAFGCKKVILKMDQFGNGLEIDQARLGMCRQLGDVFTEEKFRYMCILSGCDYLSSLRGIGLAKACKVLRLANNPDIVKVIKKIGHYLKMNITVPEDYINGFIRANNTFLYQLVFDPIKRKLIPLNAYEDDVDPETLSYAGQYVDDSIALQIALGNKDINTFEQIDDYNPDTAMPAHSRSHSWDDKTCQKSANVSSIWHRNYSPRPESGTVSDAPQLKENPSTVGVERVISTKGLNLPRKSSIVKRPRSAELSEDDLLSQYSLSFTKKTKKNSSEGNKSLSFSEVFVPDLVNGPTNKKSVSTPPRTRNKFATFLQRKNEESGAVVVPGTRSRAACSSDSTDCVSNKVSIQPLDETAVTDKENNLHESEYGDQEGKRLVDTDVARNSSDDIPNNHIPGDHIPDKATVFTDEESYSFESSKFTRTISPPTLGTLRSCFSWSGGLGDFSRTPSPSPSTALQQFRRKSDSPTSLPENNMSDVSQLKSEESSDDESHPLREEACSSQSQESGEFSLQSSNASKLSQCSSKDSDSEESDCNIKLLDSQSDQTSKLRLSHFSKKDTPLRNKVPGLYKSSSADSLSTTKIKPLGPARASGLSKKPASIQKRKHHNAENKPGLQIKLNELWKNFGFKKDSEKLPPCKKPLSPVRDNIQLTPEAEEDIFNKPECGRVQRAIFQ
modifications: N-terminal YFP tag
Consider B2, for which the “influence of mutation on hEXO1 hMLH1 interaction” value in assay [3] is “influence hEXO1 hMLH1 interactions”. Moreover, in assay [1], the “Small foci (CFP-PCNA)” value is listed as 4%; the “Large foci (CFP-PCNA)” value worked out at 0%; the “Mid Foci (CFP-PCNA)” value is 0%; the “foci formation and co-localization with PCNA during S-phase” value is on record as “unable to associate with PCNA in replication foci”. Also, the sub-cellular localization result in assay [1] is on record as “higher degree of cytoplasmic distribution”. For the same molecule, the “effect of expression on S-phase distribution” value in assay [1] (NIH3T3 cells co-expressing CFP-PCNA) was “only very few S-phase cells, co-expressing this variant and PCNA were observed”.

B3: hEXO1-K418A: NLS mutant (protein, UniProt Q9UQ84 1-846, looked up, variant K418A)
Exonuclease 1: MGIQGLLQFIKEASEPIHVRKYKGQVVAVDTYCWLHKGAIACAEKLAKGEPTDRYVGFCMKFVNMLLSHGIKPILVFDGCTLPSKKEVERSRRERRQANLLKGKQLLREGKVSEARECFTRSINITHAMAHKVIKAARSQGVDCLVAPYEADAQLAYLNKAGIVQAIITEDSDLLAFGCKKVILKMDQFGNGLEIDQARLGMCRQLGDVFTEEKFRYMCILSGCDYLSSLRGIGLAKACKVLRLANNPDIVKVIKKIGHYLKMNITVPEDYINGFIRANNTFLYQLVFDPIKRKLIPLNAYEDDVDPETLSYAGQYVDDSIALQIALGNKDINTFEQIDDYNPDTAMPAHSRSHSWDDKTCQKSANVSSIWHRNYSPRPESGTVSDAPQLKENPSTVGVERVISTKGLNLPRKSSIVARPRSAELSEDDLLSQYSLSFTKKTKKNSSEGNKSLSFSEVFVPDLVNGPTNKKSVSTPPRTRNKFATFLQRKNEESGAVVVPGTRSRFFCSSDSTDCVSNKVSIQPLDETAVTDKENNLHESEYGDQEGKRLVDTDVARNSSDDIPNNHIPGDHIPDKATVFTDEESYSFESSKFTRTISPPTLGTLRSCFSWSGGLGDFSRTPSPSPSTALQQFRRKSDSPTSLPENNMSDVSQLKSEESSDDESHPLREEACSSQSQESGEFSLQSSNASKLSQCSSKDSDSEESDCNIKLLDSQSDQTSKLRLSHFSKKDTPLRNKVPGLYKSSSADSLSTTKIKPLGPARASGLSKKPASIQKRKHHNAENKPGLQIKLNELWKNFGFKKDSEKLPPCKKPLSPVRDNIQLTPEAEEDIFNKPECGRVQRAIFQ
modifications: N-terminal YFP tag
As for B3, the “nuclear localization in untreated cells” value in assay [4] is on record as “excluded from the nucleus in untreated cells”. For the same molecule, in assay [5], the “nuclear translocation in response to laser induced DNA damage” value was “translocated from the cytoplasm into the nucleus in response to laser induced DNA damage”.

B4: hEXO1-Δ423–507: internal deletion variant (protein)
chain: MGIQGLLQFIKEASEPIHVRKYKGQVVAVDTYCWLHKGAIACAEKLAKGEPTDRYVGFCMKFVNMLLSHGIKPILVFDGCTLPSKKEVERSRRERRQANLLKGKQLLREGKVSEARECFTRSINITHAMAHKVIKAARSQGVDCLVAPYEADAQLAYLNKAGIVQAIITEDSDLLAFGCKKVILKMDQFGNGLEIDQARLGMCRQLGDVFTEEKFRYMCILSGCDYLSSLRGIGLAKACKVLRLANNPDIVKVIKKIGHYLKMNITVPEDYINGFIRANNTFLYQLVFDPIKRKLIPLNAYEDDVDPETLSYAGQYVDDSIALQIALGNKDINTFEQIDDYNPDTAMPAHSRSHSWDDKTCQKSANVSSIWHRNYSPRPESGTVSDAPQLKENPSTVGVERVISTKGLNLPRKSSIVKRPRSCSSDSTDCVSNKVSIQPLDETAVTDKENNLHESEYGDQEGKRLVDTDVARNSSDDIPNNHIPGDHIPDKATVFTDEESYSFESSKFTRTISPPTLGTLRSCFSWSGGLGDFSRTPSPSPSTALQQFRRKSDSPTSLPENNMSDVSQLKSEESSDDESHPLREEACSSQSQESGEFSLQSSNASKLSQCSSKDSDSEESDCNIKLLDSQSDQTSKLRLSHFSKKDTPLRNKVPGLYKSSSADSLSTTKIKPLGPARASGLSKKPASIQKRKHHNAENKPGLQIKLNELWKNFGFKKDSEKLPPCKKPLSPVRDNIQLTPEAEEDIFNKPECGRVQRAIFQ
modifications: 35S-cysteine label; left off: myc, C-terminal, state not stated | His6, C-terminal, state not stated
Turning to B4, the hMLH1 interaction result in assay [2] is “sustain partial hMLH1 interaction”.
